# Source: ChEMBL document CHEMBL1152798, “Unsymmetrically disubstituted urea derivatives: a potent class of antiglycating agents” (Bioorg Med Chem, 2009)
# Experiment: Antiglycation activity of compound assessed as inhibition of BSA-derived advance glycated end product formation after 7 days by spectrofluorimeter
# Assay type: physicochemical
# Details: not given; call rule not given here
# In short: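 BSA (10 mg/mL) mixed with anhydrous glucose (50 mg/mL) and test sample in equal parts, in sodium phosphate buffer pH 7.4 (67 mM Na2HPO4, 3 mM sodium azide), incubated 37 °C for 7 days. Protein precipitated with TCA and centrifuged, pellet washed with 10% TCA, then redissolved in PBS. AGE fluorescence read at excitation 370 nm, emission 440 nm. % inhibition computed against glycated control (BSA + glucose + buffer).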
row,SMILES,IC50
1,Cc1ccc(NC(=O)Nc2cccc(Cl)c2)c(C)c1,Not Active
2,Cc1ccc(C)c(NC(=O)Nc2cccc(Cl)c2)c1,Not Active
3,Cc1cccc(NC(=O)Nc2cccc(Cl)c2)c1C,Not Active

# Results, then the compound that gave them:
row,IC50,SMILES
1,Not Active,Cc1cccc(C)c1NC(=O)Nc1ccccc1
2,Not Active,Cc1cc(C)cc(NC(=O)Nc2ccccc2)c1
3,Not Active,Cc1ccc(NC(=O)Nc2cccc(Cl)c2)cc1C
4,Not Active,Cc1cccc(C)c1NC(=O)Nc1cccc(Cl)c1
5,Not Active,Cc1cccc(NC(=O)Nc2ccccc2)c1C
6,Not Active,Cc1ccc(NC(=O)Nc2ccccc2)c(C)c1
7,Not Active,Cc1ccc(C)c(NC(=O)Nc2ccccc2)c1

# Same assay, conditions: read-out: IC50
row,SMILES,IC50 [µM]
1,O=C(Nc1cccc(Cl)c1)Nc1ccccc1Br,6.6
2,COc1cccc(NC(=O)Nc2cccc(Cl)c2)c1,5.8
3,O=C(Nc1cccc(Cl)c1)Nc1cccc(Br)c1,8.16
4,O=C(Nc1ccc(Br)cc1)Nc1cccc(Cl)c1,6.4
5,Cc1cc(C)cc(NC(=O)Nc2cccc(Cl)c2)c1,906
6,COc1ccc([N+](=O)[O-])cc1NC(=O)Nc1cccc(Cl)c1,408
7,O=C(Nc1ccccc1)Nc1ccccc1Br,120
8,COc1ccc(NC(=O)Nc2cccc(Cl)c2)cc1,7.14
9,O=C(Nc1cccc(Cl)c1)Nc1ccc(Cl)c(Cl)c1,15.2
10,C[C@@H]1O[C@@H](OC[C@H]2O[C@@H](Oc3c(-c4ccc(O)c(O)c4)oc4cc(O)cc(O)c4c3=O)[C@H](O)[C@@H](O)[C@@H]2O)[C@H](O)[C@H](O)[C@H]1O [RUTIN],41.9

# Results, then the compound that gave them:
row,IC50 [µM],SMILES
1,4.26,O=C(Nc1ccccc1)Nc1cccc(Br)c1
2,8.4,COc1ccc(NC(=O)Nc2ccccc2)cc1
3,9,Cc1ccc(NC(=O)Nc2ccccc2)cc1C
4,838,O=C(Nc1ccccc1)Nc1ccc(Cl)c(Cl)c1
5,7.02,COc1ccccc1NC(=O)Nc1cccc(Cl)c1
6,229,COc1cccc(NC(=O)Nc2ccccc2)c1
7,7.27,O=C(Nc1ccccc1)Nc1cccc([N+](=O)[O-])c1
8,162,COc1ccc([N+](=O)[O-])cc1NC(=O)Nc1ccccc1
9,6.1,O=C(Nc1ccccc1)Nc1ccc(Br)cc1
